“Also recorded” adds a separate entry of the source. Like-named read-outs stand apart in the source and are kept apart here. No end group written: not given here.
Legend:
[1] = target: Gcn4 cAD (residues 101–134) labeled with Oregon Green 488 (S. cerevisiae) (UniProt P03069); assay: fluorescence polarisation
[2] = target: Gcn4 tAD (residues 1–134) labeled with Oregon Green 488 (S. cerevisiae) (UniProt P03069); assay: fluorescence polarisation
[3] = target: Gcn4 N-terminal activation domain (nAD; residues 1–100) (S. cerevisiae) (UniProt P03069); assay: ITC
Med15 ABD1 [4] = target: T1, Med15 ABD1 (Saccharomyces cerevisiae, UniProt P19659); assay: NMR competition: unlabeled cAD added to 15N-tAD + ABD1; assay type: binding, S. cerevisiae; conditions: (1H,15N)-HSQC
T1 sequence (P19659 158-238 limits assumed): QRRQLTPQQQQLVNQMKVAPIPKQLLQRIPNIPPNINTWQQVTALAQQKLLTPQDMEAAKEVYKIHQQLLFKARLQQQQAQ

Med15 ABD3 [5] = target: T2, Med15 ABD3 (Saccharomyces cerevisiae, UniProt P19659); assay: ITC binding, Med15 ABD3; set-up: species or system S. cerevisiae; conditions: 20 mM KH2PO4 (pH 7.5), 200 mM KCl; for Kd: nAD 0.111 mM vs ABD3 1.12 mM, ABD3 0.236 mM vs cAD 2.35 mM, single binding site model
T2 sequence (P19659 484-651): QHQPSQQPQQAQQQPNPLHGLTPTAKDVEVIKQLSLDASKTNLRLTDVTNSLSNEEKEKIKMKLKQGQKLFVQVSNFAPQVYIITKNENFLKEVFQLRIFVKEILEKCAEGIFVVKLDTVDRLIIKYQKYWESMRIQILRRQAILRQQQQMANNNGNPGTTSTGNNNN
Procedure, shortened: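 ITC was run on a MicroCal ITC200 in 20 mM KH2PO4 (pH 7.5), 200 mM KCl. In one run, Gcn4 nAD in the cell (0.111 mM) was titrated with Med15 ABD3 from the syringe (1.12 mM). In the other, ABD3 in the cell (0.236 mM) was titrated with Gcn4 cAD (2.35 mM). Data were fitted with a single binding site model.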

Med15 ABD1 [6] = target: T1, Med15 ABD1; conditions: ITC; 20 mM KH2PO4 (pH 7.5), 200 mM KCl; cAD; ref Brzovic et al., 2011; cited from earlier work
Med15 KIX = target: T3, Med15 KIX (Saccharomyces cerevisiae, UniProt P19659); conditions: FP; Oregon Green 488-labeled Gcn4 peptide; ref Herbig et al., 2010; cited from earlier work
T3 sequence (P19659 6-91): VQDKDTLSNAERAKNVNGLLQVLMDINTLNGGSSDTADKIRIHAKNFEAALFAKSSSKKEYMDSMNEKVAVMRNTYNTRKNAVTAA

Med15 ABD2 [7] = target: T4, Med15 ABD2 (Saccharomyces cerevisiae, UniProt P19659); assay: ITC binding, Med15 ABD2; set-up: species or system S. cerevisiae; conditions: 20 mM KH2PO4 (pH 7.5), 200 mM KCl, nAD 0.111 mM vs ABD2 1.60 mM, ABD2 0.224 mM vs cAD 2.35 mM, not measurable due to weak binding or low heats of binding
T4 sequence (P19659 277-368): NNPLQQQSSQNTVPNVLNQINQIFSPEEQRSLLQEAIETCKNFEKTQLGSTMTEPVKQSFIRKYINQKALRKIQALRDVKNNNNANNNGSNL

Med15 ABD1 [8] = target: T1, Med15 ABD1; conditions: ref Brzovic et al., 2011; cited from earlier work
Med15 ABD2 [9] = target: T4, Med15 ABD2; assay: Fluorescence polarization binding, Med15 ABD2; set-up: species or system S. cerevisiae
Procedure, shortened: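 Gcn4 AD peptides (nAD, cAD, tAD) labelled with Oregon Green 488 were titrated with Med15 ABD2, giving 15 concentrations spanning 0–250 μM for tAD. Proteins were size-exclusion purified into 20 mM KH2PO4 (pH 7.5), 200 mM KCl. Polarization was measured on a Beacon 2000. Kd was fitted with a one-site total binding model including a nonspecific term and background.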

[10] = target: Med15 activator-binding domain 1 (ABD1) (S. cerevisiae (yeast)) (UniProt P19659); assay: ITC
individual Med15 ABDs = assay: ITC and/or FP binding to individual Med15 ABDs; set-up: species or system S. cerevisiae
Procedure, shortened: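 Med15 ABD and Gcn4 AD proteins came from E. coli BL21(DE3) RIL and were polished by size exclusion into 20 mM KH₂PO₄ (pH 7.5), 200 mM KCl; concentrations were set by UV-Vis. FP used Oregon Green 488-labelled Gcn4 peptides, with 15 Med15 concentrations (0–250 µM) against tAD and 0–225 µM ABD3 against cAD. FP data were fit to a one-site total binding model with a nonspecific term. ITC data were fit to a single-site model.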

Med15 KIX123 = assay: Fluorescence polarization binding, Med15 KIX123; set-up: species or system S. cerevisiae; conditions: KIX123 vs ABD123
Procedure, shortened: (§1)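 Gcn4 tAD peptide labelled with Oregon Green 488 was titrated with 15 Med15 concentrations spanning 0–250 μM (ABD123 or KIX123). Proteins were in 20 mM KH2PO4 (pH 7.5), 200 mM KCl. Polarization was read on a Beacon 2000. Kd came from non-linear regression to a one-site total binding model (Bmax·X/(Kd+X) + NS·X + background).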

Med15 ABD123 [11] = target: T5, Med15 ABD123 (Saccharomyces cerevisiae, UniProt P19659, DEL239-272/DEL373-483); assay: Fluorescence polarization binding, Med15 ABD123; set-up: species or system S. cerevisiae; conditions: tAD binding to ABD123
T5 sequence (P19659 with tags, fused parts or gaps DEL239-272/DEL373-483): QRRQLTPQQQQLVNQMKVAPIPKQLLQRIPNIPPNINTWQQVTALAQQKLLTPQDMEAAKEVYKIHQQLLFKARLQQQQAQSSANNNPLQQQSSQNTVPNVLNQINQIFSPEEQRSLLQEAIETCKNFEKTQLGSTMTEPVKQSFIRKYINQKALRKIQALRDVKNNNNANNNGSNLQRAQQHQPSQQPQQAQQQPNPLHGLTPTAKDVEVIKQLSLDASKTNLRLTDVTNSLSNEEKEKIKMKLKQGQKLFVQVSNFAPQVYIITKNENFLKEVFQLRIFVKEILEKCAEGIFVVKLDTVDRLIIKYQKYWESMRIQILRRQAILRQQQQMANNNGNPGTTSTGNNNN
Procedure, shortened: as §1

Med15 ABD1 [12] = target: T1, Med15 ABD1; assay: ITC binding, Med15 ABD1; set-up: species or system S. cerevisiae; conditions: 200 mM KCl
Procedure, shortened: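 ITC was run on a MicroCal ITC200 in 20 mM KH2PO4 (pH 7.5), 200 mM KCl. Med15 ABD1 in the cell (0.150 mM) was titrated with Gcn4 nAD from the syringe (1.50 mM). Thermodynamic parameters came from a single binding site model fit.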

Med15 ABD2 [13] = target: T4, Med15 ABD2; conditions: FP; Oregon Green 488-labeled Gcn4 peptide; ref Herbig et al., 2010; cited from earlier work
Med15 ABD123 [14] = target: T5, Med15 ABD123; conditions: FP; Oregon Green 488-labeled Gcn4 peptide; ref Herbig et al., 2010; cited from earlier work
Med15 ABD1 [15] = target: T1, Med15 ABD1; assay: NMR secondary structure propensity upon binding ABD1; set-up: species or system S. cerevisiae; conditions: bound to ABD1; backbone chemical shifts, ncSPC; 25°C
Procedure, shortened: (§2)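 ¹³C,¹⁵N-labelled Gcn4 nAD was titrated with unlabelled Med15 ABD at ~200 μM labelled sample. Bound-state assignments were checked by triple-resonance experiments. Secondary structure propensity came from backbone chemical shifts via ncSPC.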

Med15 ABD1 [16] = target: T1, Med15 ABD1; conditions: FP; Oregon Green 488-labeled Gcn4 peptide; ref Herbig et al., 2010; cited from earlier work
Med15 ABD3 [17] = target: T2, Med15 ABD3; conditions: FP; Oregon Green 488-labeled Gcn4 peptide; ref Herbig et al., 2010; cited from earlier work
[18] = tested on: Med15 KIX domain (in KIX123); assay: EDC crosslinking-MS, KIX123-tAD, links to KIX; assay type: binding, S. cerevisiae; conditions: EDC 7.5 mM, Sulfo-NHS 2 mM, 2 hr, room temperature; Gcn4 1–140
Procedure, shortened: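 Gcn4 AD and KIX123 were purified by size exclusion into PBS (pH 7.2) and cross-linked for 2 hr at room temperature. Samples were reduced (50 mM TCEP, 8 M urea, 37°C, 15 min), alkylated (15 mM iodoacetamide, dark, 37°C, 1 hr), diluted 10-fold in 100 mM ammonium bicarbonate and digested overnight at 37°C with trypsin (1:15 w/w). After C18 cleanup, peptides were run on an Orbitrap Elite with HCD and a 90 min 5–40% ACN gradient. pLink and Nexus searches used 5% FDR, and a crosslink required ≥4 consecutive b/y ions per peptide.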

Med15 ABD2 [19] = target: T4, Med15 ABD2; assay: NMR secondary structure propensity upon binding ABD2; set-up: species or system S. cerevisiae; conditions: bound to ABD2, saturating; backbone chemical shifts, ncSPC; 25°C
Procedure, shortened: as §2

Molecule: Med15 activator-binding domain 3 (ABD3; Med15 484–651) (from UniProt P19659 484-651) (domain or fragment)
- Kd [1]: 13.9 µM
- Kd [2]: 4.4 µM
- Kd [3]: 23.9 µM
- dH [3]: 7.02 kcal/mol

Molecule: Med15 activator-binding domain 1 (ABD1) (from UniProt P19659 158-238) (domain or fragment)
- Kd [2]: 2.66 µM

Molecule: STDSTPMFEYENLEDNSKEWTSLFDNDIPVTTDD [cAD]
- competition with 15N-tAD for ABD1 (Med15 ABD1 [4]): cAD can compete off both cAD and nAD residues
- Kd (Med15 ABD3 [5]): unable to measure
- ΔS (Med15 ABD1 [6]): 4.58 cal/mol/deg
- Kd (Med15 KIX): neither nAD nor cAD showed detectable KIX binding; also recorded: unable to measure
- Kd (Med15 ABD2 [7]): unable to measure
- helical structure upon ABD1 binding, residues 117–125 (Med15 ABD1 [8]): adopt helical structure
- weaker binding (cAD to ABD2) than the other pairwise interactions (Med15 ABD2 [9]): ~ 10 fold
- affinity for ABD2 (in words) (Med15 ABD2 [9]; compared with nAD or tAD): substantially weaker affinity

Molecule: Med15 158–651 Δ239–272, Δ373–483 (ABD123) (from UniProt P19659 158-651) (domain or fragment)
- Kd [2]: 0.109 µM

Molecule: Med15 activator-binding domain 2 (ABD2; residues 277–368) (from UniProt P19659 277-368) (domain or fragment)
- Kd [2]: 19.5 µM

Molecule: Gcn4 N-terminal activation domain (nAD; residues 1–100) (from UniProt P03069 1-100) (domain or fragment)
- Kd [10]: 10.8 µM
- dH [10]: 2.45 kcal/mol

B1: tAD: tandem AD polypeptide, Gcn4 residues 1–134 (1–140 in crosslinking) (protein, UniProt P03069 1-134, looked up, fragment)
chain: MSEYQPSLFALNPMGFSPLDGSKSTNENVSASTSTAKPMVGQLIFDKFIKTEEDPIIKQDTPSNLDFDFALPQTATAPDAKTVLPIPELDDAVVESFFSSSTDSTPMFEYENLEDNSKEWTSLFDNDIPVTTDD
- affinity for individual ABDs (in words) (individual Med15 ABDs): affinity close to the stronger of the individual nAD or cAD interactions
- increase of Gcn4 affinity by presence of KIX along with ABD1,2,3 (Med15 KIX123): ~ 30%
- higher affinity than the strongest piecemeal interaction (Med15 ABD123 [11]): about 20 fold

B2: nAD: N-terminal activation domain of Gcn4, residues 1–100 (protein, UniProt P03069 1-100, looked up, fragment)
chain: MSEYQPSLFALNPMGFSPLDGSKSTNENVSASTSTAKPMVGQLIFDKFIKTEEDPIIKQDTPSNLDFDFALPQTATAPDAKTVLPIPELDDAVVESFFSS
- ΔH (Med15 ABD1 [12]; 20 mM KH2PO4 (pH 7.5), nAD): 2,454 ± 78 cal/mol
- ΔS (Med15 ABD1 [12]; 20 mM KH2PO4 (pH 7.5), nAD): 31.0 cal/mol/deg
- Kd (Med15 ABD1 [12]; Microcal ITC200, 20 mM KH2PO4 (pH 7.5), cell ABD1 0.150 mM, syringe nAD 1.50 mM, single binding site model): 10.8 ± 1.5 µM
- ΔH (Med15 ABD3 [5]): 7,015 ± 221 cal/mol
- Kd (Med15 ABD3 [5]): 23.9 ± 2 µM
- Kd (Med15 ABD2 [13]): 21.8 ± 3.8 µM
- Kd (Med15 ABD123 [14]): 0.36 ± 0.02 µM
- Kd (Med15 KIX): neither nAD nor cAD showed detectable KIX binding; also recorded: unable to measure
- helical content of the other three nAD hydrophobic clusters (Med15 ABD1 [15]): < 20%
- Kd (Med15 ABD2 [7]): unable to measure
- Kd (Med15 ABD1 [16]): 3.3 ± 0.5 µM
- Kd (Med15 ABD3 [17]): 2.6 ± 0.4 µM
- crosslinks to Med15 KIX domain [18]: crosslinks extensively to Gcn4 in the large complex, mainly to nAD
- helical content of C-terminal hydrophobic cluster (residues 94–98) (Med15 ABD2 [19]): ~ 25%

Reference: publication PMC5908246 (Cell reports, 2018)
